Assay: Toxicity liver stage against HepG2, at 10uM
Format: cell-based
Parameters: test concentration 10 uM, cell line HepG2-A16-CD81EGFP
Details: human, HepG2-A16-CD81EGFP cells; read-out: INHIBITION
How it was run: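 Uninfected HepG2-A16-CD81EGFP cells, 3 × 10^3 per well, 1536-well, plated on prespotted compound at 10 μM final, parasite-free screening media added to match infected plates; puromycin 10 μM positive, DMSO 0.5% negative; run in parallel with 48 h PbLuc assay at 37 °C, 5% CO2; viability by CellTiter-Glo luminescence, normalized to controls.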

## O=C1CCCc2cc(-c3csc(CCN4CCOC4=O)n3)ccc2N1
  cytotoxicity at 10 µM: 0.196%

## O=C([C@H]1C[C@H]2OCC[C@H]2N(Cc2ccccc2F)C1)N1CCCCO1
  cytotoxicity at 10 µM: -72.2%

## CC/C=C(\C)CN1CCC(CNC(=O)c2ccnc(N)c2)C1 (configuration not stated)
  cytotoxicity at 10 µM: 8.32%

## O=C(NC[C@H]1OC[C@@H](NC(=O)C2CCCC2)[C@@H]1O)c1ccncc1
  cytotoxicity at 10 µM: 5.45%

## CCN1CCC2(CN(C(=O)N(C)C)CC23CCNCC3)C1=O (configuration not stated)
  cytotoxicity at 10 µM: 4.29%

## O=S(=O)(Nc1cn[nH]c1)c1ccc(F)c(Br)c1
  cytotoxicity at 10 µM: -11.5%

## CS(=O)(=O)c1cn[nH]c1C1CCCCN1C(=O)c1cncs1 (configuration not stated)
  cytotoxicity at 10 µM: -19.1%

## Cc1cnn(C2CCCN(C(=O)Cc3ccc(C#N)cc3)C2)c1 (configuration not stated)
  cytotoxicity at 10 µM: -8.45%

## COc1ccc(CN2CCn3c(C(=O)N(C)C)cnc3C2)cc1
  cytotoxicity at 10 µM: -69.6%

## Cc1nnc(NC(=O)CN2CCc3nn(C(C)C)c(=O)cc3C2)s1
  cytotoxicity at 10 µM: -18.9%

## CNC(=O)c1ccnc(N2CCCC(COc3cccc(C)c3)C2)c1 (configuration not stated)
  cytotoxicity at 10 µM: 7.68%

## CN1CCC(NC(=O)NCCNc2ccccn2)CC1
  cytotoxicity at 10 µM: -1.72%

## NC(=O)CCn1cc(CNCCCc2ccccc2O)c2ccccc21
  cytotoxicity at 10 µM: 8.92%

## CC(=O)Nc1cccc(OCCNC(=O)N(C)Cc2ccccc2)c1
  cytotoxicity at 10 µM: -13.2%

## CCn1cc2c(n1)C(COCC1CC1)CN(c1ccc(C)nn1)C2 (configuration not stated)
  cytotoxicity at 10 µM: 12.8%

## Cc1nc(CCNC(=O)NC2CCCN(c3ncccn3)C2)cs1 (configuration not stated)
  cytotoxicity at 10 µM: -129%

## CS(=O)(=O)N(Cc1ccon1)c1ccc2c(c1)OCO2
  cytotoxicity at 10 µM: 1.06%

## COc1ccc(-c2noc(C(=O)NCCN3CCCCC3)n2)cc1OC
  cytotoxicity at 10 µM: -6.24%

## CCN1CCN(c2nsc(-c3cccnc3)c2C#N)CC1
  cytotoxicity at 10 µM: -4.2%

## CCOC1COC2(CCN(S(=O)(=O)c3ccc(F)cc3)CC2)C1 (configuration not stated)
  cytotoxicity at 10 µM: -109%

## CS(=O)(=O)NCC1CCN(Cc2cc3ccccc3[nH]c2=O)C1 (configuration not stated)
  cytotoxicity at 10 µM: -6.92%

## CNc1cncc(C2CCN(S(C)(=O)=O)CC2)n1
  cytotoxicity at 10 µM: 3.54%

## CCCc1nc(CN(CC)C(=O)c2ccc3ncsc3c2)no1
  cytotoxicity at 10 µM: 9.65%

## CS(=O)(=O)NC[C@]12COC[C@H]1CN(C(=O)c1cnccn1)C2
  cytotoxicity at 10 µM: 6.3%

## CC1CCN(CCCNS(=O)(=O)c2cccc(F)c2)CC1
  cytotoxicity at 10 µM: -12.3%

## CN1CC2(CCN(C(=O)c3coc4c3C(=O)CCC4)C2)OC1=O (configuration not stated)
  cytotoxicity at 10 µM: -2.36%

## CC(=O)Nc1ccc(C(=O)Nc2cnc3n2CCCC3)cc1C
  cytotoxicity at 10 µM: 0.271%

## O=C(c1ccc(N2CCCC2)nn1)N1CCCC(n2cccn2)C1 (configuration not stated)
  cytotoxicity at 10 µM: -5.58%

## Cc1cccc(-n2c(C)cc(=O)[nH]c2=O)c1C
  cytotoxicity at 10 µM: -2%

## c1ccc(C2CCCN(Cc3cc4n(n3)CCNC4)CC2)cc1 (configuration not stated)
  cytotoxicity at 10 µM: 1.9%

## O=C(CC1CC1)N1CCCn2c(nnc2Cn2cccc2)C1
  cytotoxicity at 10 µM: 10.7%

## Cc1cnc2n(c1=O)CC(C(=O)NC1CC1)CS2 (configuration not stated)
  cytotoxicity at 10 µM: -18.3%

## Cc1ocnc1C(=O)N1CCN(CCOc2ccccc2)CC1
  cytotoxicity at 10 µM: 1.12%

## Cc1ccc2c(c1)SCC(=O)N2CC(=O)N1CCCC1c1cc(C)no1 (configuration not stated)
  cytotoxicity at 10 µM: 8.32%

## O=C(NCC1CC1)N1CCN(Cc2ccc3c(c2)OCCO3)CC1
  cytotoxicity at 10 µM: -4.3%

## O=C(NCCNc1ncccn1)C1CCN(C(=O)C2CC2)CC1
  cytotoxicity at 10 µM: -3.02%

## O=C(Cc1ccsc1)N1CCN(CCOc2ccccc2)CC1
  cytotoxicity at 10 µM: -4.6%

## O=S(=O)(NCCNc1cc(-n2cccn2)ncn1)c1cccs1
  cytotoxicity at 10 µM: -6.58%

## Cn1ncnc1-c1ccnc(NCCCc2ccncc2)n1
  cytotoxicity at 10 µM: -1.41%

## N#Cc1ccc(S(=O)(=O)Nc2ccc(N3CCOCC3)cn2)cc1
  cytotoxicity at 10 µM: 0.966%

## Cc1noc(-c2ccnc(Oc3ccccc3CN3CCCCC3)c2)n1
  cytotoxicity at 10 µM: -1.76%

## Cc1cc(C2CCCN(CCc3ccc4c(c3)CCO4)C2)n[nH]1 (configuration not stated)
  cytotoxicity at 10 µM: -7.66%

## O=C(c1ccon1)N1CCCCC1c1nc2cc(F)ccc2[nH]1 (configuration not stated)
  cytotoxicity at 10 µM: 2.58%

## O=C(CCc1ccccc1)N1CC(n2cncn2)C1
  cytotoxicity at 10 µM: -15.7%

## COc1cc(C(=O)NS(=O)(=O)c2cncc(Br)c2)cc(Cl)c1OC
  cytotoxicity at 10 µM: -2.21%

## CN1CCN(C(=O)c2n[nH]c3c2CN(Cc2nccs2)CC3)CC1
  cytotoxicity at 10 µM: -144%

## CC(=O)N1CCC2(CCN(Cc3cccc(F)c3)CC2)CC1
  cytotoxicity at 10 µM: -5.46%

## O=C(Nc1cnc(Oc2ccccc2)nc1)C1CC1
  cytotoxicity at 10 µM: 0.174%

## CCc1nnsc1C(=O)N1CCCC(COc2ccc(F)cc2)C1 (configuration not stated)
  cytotoxicity at 10 µM: -155%

## CCOCCC(=O)N1CCCN(Cc2csc(CC)n2)CC1
  cytotoxicity at 10 µM: 3.9%

## O=C(NC1CCC1)[C@@H]1CCO[C@@H]2CCN(C3CCCC3)C[C@H]21
  cytotoxicity at 10 µM: 9.05%

## CCN(CC)C1CCN(C(=O)c2cc(-n3cccn3)ccc2Cl)CC1
  cytotoxicity at 10 µM: 2.87%

## Cc1cc(C(=O)NC2=NCCS2)c(C)n1-c1ccccn1
  cytotoxicity at 10 µM: 6.25%

## Cc1cc(C)n(-c2ccc(C(=O)NCC(c3cccs3)N(C)C)cc2)n1 (configuration not stated)
  cytotoxicity at 10 µM: 4.58%

## O=C(O)c1cc(-c2ccccc2)ns1
  cytotoxicity at 10 µM: 1.91%

## Cc1ccc(C(=O)N2CCC3(CC2)c2ccccc2[C@@H](N)[C@@H]3O)c(=O)[nH]1
  cytotoxicity at 10 µM: -2.72%

## CC(C)(C)c1ccc(C(=O)NCCCNC(=O)c2cnccn2)cc1
  cytotoxicity at 10 µM: 6.58%

## c1ccc(CCN2CCCC2c2cncc(Nc3nncs3)n2)cc1 (configuration not stated)
  cytotoxicity at 10 µM: 5.62%

## COc1cc(CNCc2ccc(-n3nc(C)cc3C)nc2)cc(OC)c1
  cytotoxicity at 10 µM: -8.57%

## COCCS(=O)(=O)N(Cc1ccsc1)c1ccccc1
  cytotoxicity at 10 µM: -4.76%

## Cc1ccc(OCC(O)COC2CCOCC2)c(Br)c1 (configuration not stated)
  cytotoxicity at 10 µM: -4.66%

## Cc1cccnc1C(=O)N1CCCCC1c1[nH]ncc1S(C)(=O)=O (configuration not stated)
  cytotoxicity at 10 µM: 5.92%

## CN(C)C(=O)[C@H]1C[C@H]2CN(S(=O)(=O)Cc3ccccc3)C[C@@H]1O2
  cytotoxicity at 10 µM: 4.81%

## CC(C)(C)n1ncc2c1NC(=O)CC2c1c(F)cccc1F (configuration not stated)
  cytotoxicity at 10 µM: -1.53%

## Cn1nc(C#N)c2c1CN(C(=O)c1c[nH]cn1)CCC2
  cytotoxicity at 10 µM: -122%

## O=C(c1cncs1)N1CCC(Cc2cnc3[nH]ccc3c2)CC1
  cytotoxicity at 10 µM: -3.94%

## O=S1(=O)CCC(N(CCc2ccc3c(c2)CCO3)C2CC2)C1 (configuration not stated)
  cytotoxicity at 10 µM: -0.532%

## CC(C)OCCNC(=O)C1CCC(=O)N(C2CCCC2)C1 (configuration not stated)
  cytotoxicity at 10 µM: -12.5%

## O=C(NCc1nc[nH]n1)c1cc(COc2cccc(F)c2)[nH]n1
  cytotoxicity at 10 µM: -4.99%

## COCCN1CCC2(COCc3c(C)nc(N4CCOCC4)nc32)C1 (configuration not stated)
  cytotoxicity at 10 µM: -130%

## Cc1ccc(C)n1-c1ccsc1C(=O)NCC(=O)N1CCCC1
  cytotoxicity at 10 µM: -143%

## O=C(c1ccc(C2CCCO2)s1)N1CCS(=O)(=O)CC1 (configuration not stated)
  cytotoxicity at 10 µM: -14.8%

## CC(=O)N1CCC2(CCN(C(=O)c3ccc(Cl)c(C(F)(F)F)c3)C2)C1 (configuration not stated)
  cytotoxicity at 10 µM: -85.8%

## c1cnnc(-c2noc(COCC3CCCO3)n2)c1 (configuration not stated)
  cytotoxicity at 10 µM: 2.66%

## O=C(c1cc2c(s1)CCOC2)N1CCCCC1Cn1cccn1 (configuration not stated)
  cytotoxicity at 10 µM: -6.52%

## COCCNC(=O)[C@H]1CN(c2ncccn2)C[C@H]2OCC[C@@H]12
  cytotoxicity at 10 µM: -80.7%

## O=C(NC1CCCC1)NC1CCc2[nH]c(=O)ccc2C1 (configuration not stated)
  cytotoxicity at 10 µM: 7.91%

## COc1cccc(CNC(=O)N2CCN3CCNC(=O)C3C2)c1 (configuration not stated)
  cytotoxicity at 10 µM: 2.62%

## COCCOCC1CCN(C(=O)c2ccc3[nH]cnc3c2)C1 (configuration not stated)
  cytotoxicity at 10 µM: -5.73%

## COc1ccc(Br)cc1S(=O)(=O)N(C)Cc1ccc(N(C)C)cc1
  cytotoxicity at 10 µM: -7.59%

## Cc1cnn(CC2CCCN2c2ncnc3ccsc23)c1 (configuration not stated)
  cytotoxicity at 10 µM: 13.6%

## Cn1ncc(C(=O)O)c1C(=O)Nc1nc2ccc(Br)cc2s1
  cytotoxicity at 10 µM: 12.5%

From ChEMBL document CHEMBL4513216, “Probing the Open Global Health Chemical Diversity Library for Multistage-Active Starting Points for Next-Generation Antimalarials” (ACS Infect Dis, 2020)
